# What was measured:
# [1] = tested on: Huh-7; assay: Cytotoxicity against human HuH7 cells assessed as reduction in cell viability up to 100 uM after 72 hrs by Cell Titer-Fluor Cell assay; format: cell-based; settings: huh-7, 72 h
# In short: (§1)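 Huh7 cells carrying HCV genotype 1b replicon, 8000 per well, in duplicate 3-fold dilution series with 0.5% DMSO final; 72 h at 37 °C, 5% CO2. Viability read by Cell Titer-Fluor fluorescence after 5 min; replicon inhibition read by Bright-Glo luciferase luminescence in the same wells. EC50 and CC50 come from curve fitting.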
# [2] = Inhibition of wild type NS5B in HCV genotype 1b replicon expressed in human HuH7 cells after 72 hrs by bright Glo-luciferase reporter gene assay; format: cell-based, Hepatitis C virus subtype 1b; settings: Hepatitis C virus, Huh-7, 72 h; in short: as §1
# [3] = tested on: Hepatitis C virus subtype 1b; assay: Ratio of EC50 for HCV genotype 1b replicon NS5B S282T mutant to EC50 for wild type HCV genotype 1b replicon NS5B
# In short: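 Huh7 cells carrying wild-type or S282T mutant HCV genotype 1b replicon, 8000 cells per well, exposed to 3-fold compound dilution series (0.5% DMSO final, duplicates) for 72 h at 37 °C, 5% CO2. Replicon activity read by Bright-Glo luciferase luminescence. EC50 averaged from duplicate determinations; ratio taken as S282T EC50 over wild-type EC50.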
# [4] = Half life in human liver S9 fraction at 10 uM by LC/MS/MS analysis; format: ADME
# In short: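 Compound at 10 μM working solution (1% DMSO, 5% MeOH in 100 mM Tris) incubated at 37 °C with human liver S9 at 1 mg protein/mL final. Reactions stopped with cold acetonitrile containing tolbutamide internal standard at 0, 5, 10, 20, 30 and 60 min. Parent measured by LC/MS/MS (MRM) as analyte/IS peak area ratio, given as percent remaining versus 0 min; half-life fitted.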
# [5] = Half life in human plasma […] by LC/MS/MS analysis; format: ADME, cell-free
# In short: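 Pooled human plasma adjusted to pH 7.4 and prewarmed, then spiked to 2 μM final from a 200 μM DMSO working solution, in duplicate. Sampled at 0, 10, 30, 60 and 120 min and quenched with acetonitrile containing tolbutamide and buspirone. LC/MS/MS (MRM) peak area ratios; ke from linear regression of the initial linear phase, t1/2 = ln2/ke.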
SMILES,Activity [1],EC50 [2] [nM],Ratio EC50 [3],half-life at 10 µM [4] [h],half-life [5] [h]
CC(C)OC(=O)Nc1ccn([C@@H]2O[C@H](CO[P@@](=O)(N[C@@H](C)C(=O)OC(C)C)Oc3ccccc3)[C@@H](O)[C@@]2(C)F)c(=O)n1,Non-Toxic,3870,,,
CC(C)OC(=O)[C@H](C)N[P@](=O)(OC[C@H]1O[C@@H](n2ccc(NC(=O)OCc3ccccc3)nc2=O)[C@](C)(F)[C@@H]1O)Oc1ccccc1,Non-Toxic,> 10000,,,
CCCC(CCC)C(=O)Nc1ccn([C@@H]2O[C@H](CO[P@@](=O)(N[C@@H](C)C(=O)OC(C)C)Oc3ccccc3)[C@@H](O)[C@@]2(C)F)c(=O)n1,Non-Toxic,1640,,,
CC(C)OC(=O)[C@H](C)N[P@](=O)(OC[C@H]1O[C@@H](n2ccc(NC(=O)OC3CCCCC3)nc2=O)[C@](C)(F)[C@@H]1O)Oc1ccccc1,Non-Toxic,> 10000,,,
CC(C)OC(=O)[C@H](C)N[P@](=O)(OC[C@H]1O[C@@H](n2ccc(NC(=O)C3CCC3)nc2=O)[C@](C)(F)[C@@H]1O)Oc1ccccc1,Non-Toxic,190,,,
COc1ccc(C(=O)Nc2ccn([C@@H]3O[C@H](CO[P@@](=O)(N[C@@H](C)C(=O)OC(C)C)Oc4ccccc4)[C@@H](O)[C@@]3(C)F)c(=O)n2)cc1,Non-Toxic,> 10000,,,
CC(C)OC(=O)[C@H](C)N[P@](=O)(OC[C@H]1O[C@@H](n2ccc(NC(=O)c3ccc(Cl)cc3)nc2=O)[C@](C)(F)[C@@H]1O)Oc1ccccc1,Non-Toxic,1920,,,
CC(C)OC(=O)[C@H](C)N[P@](=O)(OC[C@H]1O[C@@H](n2ccc(NC(=O)C3CCCCC3)nc2=O)[C@](C)(F)[C@@H]1O)Oc1ccccc1,Non-Toxic,4200,,,
CC(C)CCC(=O)Nc1ccn([C@@H]2O[C@H](CO[P@@](=O)(N[C@@H](C)C(=O)OC(C)C)Oc3ccccc3)[C@@H](O)[C@@]2(C)F)c(=O)n1,Non-Toxic,670,,,
CC(C)OC(=O)[C@H](C)N[P@](=O)(OC[C@H]1O[C@@H](n2ccc(NC(=O)/C=C/c3ccccc3)nc2=O)[C@](C)(F)[C@@H]1O)Oc1ccccc1,Non-Toxic,4080,,,
CC(C)COC(=O)Nc1ccn([C@@H]2O[C@H](CO[P@@](=O)(N[C@@H](C)C(=O)OC(C)C)Oc3ccccc3)[C@@H](O)[C@@]2(C)F)c(=O)n1,Non-Toxic,> 10000,,,
CC(C)C(=O)OC[C@H]1O[C@@H](n2ccc(N)nc2=O)[C@](C)(F)[C@@H]1OC(=O)C(C)C [MERICITABINE],Non-Toxic,1110,,,
CCC(=O)Nc1ccn([C@@H]2O[C@H](CO[P@@](=O)(N[C@@H](C)C(=O)OC(C)C)Oc3ccccc3)[C@@H](O)[C@@]2(C)F)c(=O)n1,Non-Toxic,1480,,,
CC(C)OC(=O)[C@H](C)N[P@](=O)(OC[C@H]1O[C@@H](n2ccc(NC(=O)c3ccccc3)nc2=O)[C@](C)(F)[C@@H]1O)Oc1ccccc1,Non-Toxic,1990,,,
CC(=O)Nc1ccn([C@@H]2O[C@H](CO[P@@](=O)(N[C@@H](C)C(=O)OC(C)C)Oc3ccccc3)[C@@H](O)[C@@]2(C)F)c(=O)n1,Non-Toxic,1040,,,
CC(C)OC(=O)[C@H](C)N[P@](=O)(OC[C@H]1O[C@@H](n2ccc(NC(=O)C3CC3)nc2=O)[C@](C)(F)[C@@H]1O)Oc1ccccc1,Non-Toxic,2250,,,

SMILES,Activity [1],EC50 [2] [nM],Ratio EC50 [3],half-life at 10 µM [4] [h],half-life [5] [h]
CCCCOC(=O)Nc1ccn([C@@H]2O[C@H](CO[P@@](=O)(N[C@@H](C)C(=O)OC(C)C)Oc3ccccc3)[C@@H](O)[C@@]2(C)F)c(=O)n1,Non-Toxic,2610,,,
CCC(CC)C(=O)Nc1ccn([C@@H]2O[C@H](CO[P@@](=O)(N[C@@H](C)C(=O)OC(C)C)Oc3ccccc3)[C@@H](O)[C@@]2(C)F)c(=O)n1,Non-Toxic,> 10000,,,
CC(C)OC(=O)[C@H](C)N[P@](=O)(OC[C@H]1O[C@@H](n2ccc(NC(=O)C(C)C)nc2=O)[C@](C)(F)[C@@H]1O)Oc1ccccc1,Non-Toxic,2200,,,
CCC(CC)OC(=O)Nc1ccn([C@@H]2O[C@H](CO[P@@](=O)(N[C@@H](C)C(=O)OC(C)C)Oc3ccccc3)[C@@H](O)[C@@]2(C)F)c(=O)n1,Non-Toxic,> 10000,,,
CCCCC(=O)Nc1ccn([C@@H]2O[C@H](CO[P@@](=O)(N[C@@H](C)C(=O)OC(C)C)Oc3ccccc3)[C@@H](O)[C@@]2(C)F)c(=O)n1,Non-Toxic,190,,,
CC(C)OC(=O)[C@H](C)N[P@](=O)(OC[C@H]1O[C@@H](n2ccc(=O)[nH]c2=O)[C@](C)(F)[C@@H]1O)Oc1ccccc1 [SOFOSBUVIR],Non-Toxic,150,8.1,0.802,> 3.85
CCCCCOC(=O)Nc1ccn([C@@H]2O[C@H](CO[P@@](=O)(N[C@@H](C)C(=O)OC(C)C)Oc3ccccc3)[C@@H](O)[C@@]2(C)F)c(=O)n1,Non-Toxic,> 10000,,,
CC(C)OC(=O)[C@H](C)N[P@](=O)(OC[C@H]1O[C@@H](n2ccc(NC(=O)C(C)(C)Oc3ccc(Cl)cc3)nc2=O)[C@](C)(F)[C@@H]1O)Oc1ccccc1,Non-Toxic,4020,,,
CCOC(=O)Nc1ccn([C@@H]2O[C@H](CO[P@@](=O)(N[C@@H](C)C(=O)OC(C)C)Oc3ccccc3)[C@@H](O)[C@@]2(C)F)c(=O)n1,Non-Toxic,8360,,,
CC(C)OC(=O)[C@H](C)N[P@](=O)(OC[C@H]1O[C@@H](n2ccc(NC(=O)Cc3ccccc3)nc2=O)[C@](C)(F)[C@@H]1O)Oc1ccccc1,Non-Toxic,1320,,,
CCCOC(=O)Nc1ccn([C@@H]2O[C@H](CO[P@@](=O)(N[C@@H](C)C(=O)OC(C)C)Oc3ccccc3)[C@@H](O)[C@@]2(C)F)c(=O)n1,Non-Toxic,6010,,,
CCCCCC(=O)Nc1ccn([C@@H]2O[C@H](CO[P@@](=O)(N[C@@H](C)C(=O)OC(C)C)Oc3ccccc3)[C@@H](O)[C@@]2(C)F)c(=O)n1,Non-Toxic,250,,,
CC(C)OC(=O)[C@H](C)N[P@](=O)(OC[C@H]1O[C@@H](n2ccc(N)nc2=O)[C@](C)(F)[C@@H]1O)Oc1ccccc1,Non-Toxic,660,4.1,1.78,> 3.85
CC(C)OC(=O)[C@H](C)N[P@](=O)(OC[C@H]1O[C@@H](n2ccc(NC(=O)CCc3ccccc3)nc2=O)[C@](C)(F)[C@@H]1O)Oc1ccccc1,Non-Toxic,1470,,,
CCCCCCOC(=O)Nc1ccn([C@@H]2O[C@H](CO[P@@](=O)(N[C@@H](C)C(=O)OC(C)C)Oc3ccccc3)[C@@H](O)[C@@]2(C)F)c(=O)n1,Non-Toxic,> 10000,,,
